Data taken from ChEMBL document CHEMBL1140054, “Phosphate prodrugs derived from N-acetylglucosamine have enhanced chondroprotective activity in explant cultures and represent a new lead in antiosteoarthritis drug discovery” (J Med Chem, 2008).

Key:
[1] = Chondroprotective activity in bovine articular cartilage explant cultures assessed as reduction in IL1-induced glycosaminoglycan release at 10 mM after 96 hrs relative to control; format: functional, Bos taurus; parameters: scale not given: the % may be the effect or the level left
Outline: (§1)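 Full-depth articular cartilage explants (50-100 mg) from mature bovine metacarpophalangeal joints; equilibrated 48 h in DMEM with 10% FCS, gentamicin, 1% HEPES, then washed in serum-free medium. Cultured in triplicate in serum-free DMEM with or without compound (10-0.1 mM); 10 ng/mL recombinant human IL-1 added to half the wells. After 96 h, media sulfated GAG measured by DMMB dye binding (A525) against shark chondroitin sulfate C standard.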

[2] = Chondroprotective activity in bovine articular cartilage explant cultures assessed as reduction in IL1-induced glycosaminoglycan release at 10 mM after 96 hrs; format: functional, Bos taurus; outline: as §1
[3] = Cytotoxicity against bovine chondrocytes at 10 mM after 96 hrs by MTT cell viability assay; format: cell-based, Bos taurus; conditions: cattle, 10000 µM
Outline: (§2)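 Chondrocytes isolated from mature bovine (>18 months) metacarpophalangeal cartilage by 1 h 0.1% pronase then overnight 0.04% collagenase digestion at 37 °C. Cultured 96 h in serum-free DMEM with gentamicin and 1% HEPES, with or without compound (10-0.1 mM). MTT at final 1 mg/mL for 3 h; formazan dissolved in DMSO and OD read. Viability given as % of untreated cells; n experiments from different cows, in triplicate.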

[4] = Chondroprotective activity in bovine articular cartilage explant cultures assessed as reduction in IL1-induced glycosaminoglycan release at 1 mM after 96 hrs; format: functional, Bos taurus; outline: as §1
[5] = Cytotoxicity against bovine chondrocytes at 1 mM after 96 hrs by MTT cell viability assay; format: cell-based, Bos taurus; conditions: cattle, 1000 µM; outline: as §2
[6] = Chondroprotective activity in bovine articular cartilage explant cultures assessed as reduction in IL1-induced glycosaminoglycan release at 0.1 mM after 96 hrs; format: functional, Bos taurus; outline: as §1
[7] = Cytotoxicity against bovine chondrocytes at 0.1 mM after 96 hrs by MTT cell viability assay; format: cell-based, Bos taurus; conditions: cattle, 100 µM; outline: as §2
[8] = Chondroprotective activity in bovine articular cartilage explant cultures assessed as reduction in IL1-induced glycosaminoglycan release at 1 mM after 96 hrs relative to control; format: functional, Bos taurus; parameters: scale not given: the % may be the effect or the level left; outline: as §1
[9] = Chondroprotective activity in bovine articular cartilage explant cultures assessed as reduction in IL1-induced glycosaminoglycan release at 0.1 mM after 96 hrs relative to control; format: functional, Bos taurus; parameters: scale not given: the % may be the effect or the level left; outline: as §1

Compound | Activity [1] [%] | fold change (FC) [2] | Activity [3] [%] | fold change (FC) [4] | Activity [5] [%] | fold change (FC) [6] | Activity [7] [%] | Activity [8] [%] | Activity [9] [%]
COc1ccc(OP(=O)(N[C@@H](Cc2ccccc2)C(=O)OCc2ccccc2)OC[C@H]2OC(O)[C@H](NC(C)=O)[C@@H](O)[C@@H]2O)cc1 (some centres not stated) | 2.3 | 2.1 | 49 | – | – | – | – | – | –
COc1ccc(OP(=O)(N[C@@H](CCSC)C(=O)OCc2ccccc2)OC[C@H]2OC(O)[C@H](NC(C)=O)[C@@H](O)[C@@H]2O)cc1 (some centres not stated) | – | – | – | 1.6 | 49 | 3.8 | 103 | 62.2 | 18
COc1ccc(OP(=O)(N[C@H](C)C(=O)OCc2ccccc2)OC[C@H]2OC(O)[C@H](NC(C)=O)[C@@H](O)[C@@H]2O)cc1 (some centres not stated) | – | – | – | 2.8 | 66 | 3.4 | 96 | 31 | 24.3
COc1ccc(OP(=O)(OC[C@H]2OC(O)[C@H](NC(C)=O)[C@@H](O)[C@@H]2O)N2CCC[C@H]2C(=O)OCc2ccccc2)cc1 (some centres not stated) | 65.6 | 0.8 | 63 | 4.1 | 85 | 4 | 78 | 2.2 | -21.9
CCOC(=O)[C@@H](NP(=O)(OC[C@H]1OC(O)[C@H](NC(C)=O)[C@@H](O)[C@@H]1O)Oc1ccc(OC)cc1)C(C)C (some centres not stated) | – | – | – | – | – | 4.4 | 94 | – | -21.1
CCOC(=O)[C@H](C)NP(=O)(OC[C@H]1OC(O)[C@H](NC(C)=O)[C@@H](O)[C@@H]1O)Oc1ccc(OC)cc1 (some centres not stated) | – | – | – | – | 76 | 4.4 | 89 | – | -1.9
CCOC(=O)CNP(=O)(OC[C@H]1OC(O)[C@H](NC(C)=O)[C@@H](O)[C@@H]1O)Oc1ccc(OC)cc1 (some centres not stated) | – | – | – | – | 37 | 3.6 | 78 | – | -19.3
CCOC(=O)CN(C)P(=O)(OC[C@H]1OC(O)[C@H](NC(C)=O)[C@@H](O)[C@@H]1O)Oc1ccc(OC)cc1 (some centres not stated) | – | – | – | – | 100 | 5.4 | 100 | – | -16.3
COc1ccc(OP(=O)(N[C@@H](C)C(=O)OCc2ccccc2)OC[C@H]2OC(O)[C@H](NC(C)=O)[C@@H](O)[C@@H]2O)cc1 (some centres not stated) | 24.2 | 2 | 85 | 4.2 | 81 | 4.6 | 104 | 5.6 | -2.2
COc1ccc(OP(=O)(N[C@H](C(=O)OCc2ccccc2)C(C)C)OC[C@H]2OC(O)[C@H](NC(C)=O)[C@@H](O)[C@@H]2O)cc1 (some centres not stated) | 85.3 | 0.5 | 40 | 0.9 | 100 | 4 | 104 | 77.6 | 2.5
COc1ccc(OP(=O)(N[C@H](C(=O)OC2CCCCC2)C(C)C)OC[C@H]2OC(O)[C@H](NC(C)=O)[C@@H](O)[C@@H]2O)cc1 (some centres not stated) | – | – | – | – | 30 | 4.8 | 92 | – | -6.3
COC(=O)[C@H](C)NP(=O)(OC[C@H]1OC(O)[C@H](NC(C)=O)[C@@H](O)[C@@H]1O)Oc1ccc(OC)cc1 (some centres not stated) | – | – | – | – | 37 | 3.9 | 97 | – | 15.8
COc1ccc(OP(=O)(N[C@H](C(=O)OC(C)C)C(C)C)OC[C@H]2OC(O)[C@H](NC(C)=O)[C@@H](O)[C@@H]2O)cc1 (some centres not stated) | – | – | – | 3.6 | 56 | 3.2 | 93 | 12.1 | 14
CCCCOC(=O)[C@@H]1CCCN1P(=O)(OC[C@H]1OC(O)[C@H](NC(C)=O)[C@@H](O)[C@@H]1O)Oc1ccc(OC)cc1 (some centres not stated) | – | – | – | – | – | 4.1 | 98 | – | -17.5
COc1ccc(OP(=O)(NCC(=O)OCc2ccccc2)OC[C@H]2OC(O)[C@H](NC(C)=O)[C@@H](O)[C@@H]2O)cc1 (some centres not stated) | – | – | – | 1.2 | 100 | 4.2 | 99 | 73.6 | -12.2
CC[C@H](C)[C@H](NP(=O)(OC[C@H]1OC(O)[C@H](NC(C)=O)[C@@H](O)[C@@H]1O)Oc1ccc(OC)cc1)C(=O)OCc1ccccc1 (some centres not stated) | 74.6 | 0.5 | 56 | 1.2 | 118 | 3.9 | 110 | 70.8 | 5.2
COc1ccc(OP(=O)(N[C@@H](CC(C)C)C(=O)OCc2ccccc2)OC[C@H]2OC(O)[C@H](NC(C)=O)[C@@H](O)[C@@H]2O)cc1 (some centres not stated) | 64 | 0.9 | 39 | 2.6 | 20 | 4.1 | 87 | 44.7 | 12.2
COc1ccc(OP(=O)(NC(C)(C)C(=O)OCc2ccccc2)OC[C@H]2OC(O)[C@H](NC(C)=O)[C@@H](O)[C@@H]2O)cc1 (some centres not stated) | – | – | – | 4.2 | 95 | 3.4 | 99 | -0.3 | -2.2
N[C@H]1C(O)O[C@H](CO)[C@@H](O)[C@@H]1O (some centres not stated) [GLUCOSAMINE] | 19 | 2 | 56 | 4.7 | 88 | 5.1 | 106 | 3.4 | 0.8
CC(=O)N[C@@H]1[C@@H](O)[C@H](O)[C@@H](CO)O[C@H]1O [N-ACETYLGLUCOSAMINE] | 9.3 | 2.9 | 61 | 4.5 | 70 | 4.3 | 107 | -1 | 5.4
